Measured values: PMC10238757 (Pharmacology Research & Perspectives, 2023)

Columns and labels:
Single ascending dose = type: in vivo, human
Procedure, shortened: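 Healthy participants, double-blind cross-over between 2 cohorts of 9, randomized 6:3 drug:placebo each period. Single oral doses of 10–800 mg right after a moderate-fat breakfast (600 calories, 30% fat). Plasma sampled to 360 h (protocol first set 96 h); LLOQ 10 ng/mL. Non-compartmental analysis; dose proportionality by power model.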

Multiple ascending dose = type: in vivo, human; settings: for half-life / AUC(0-t) / Cmax / concentration at 24 h / Tmax: human, plasma, oral; for Cmax: C max; for Cmax / concentration at 24 h: ng/mL GM (%CVb); for concentration at 24 h: C trough; for Tmax: t max, h median (range)
Procedure, shortened: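 Healthy participants, double-blind and placebo-controlled, cohorts of 10 randomized 7:3. Oral doses after a moderate-fat meal: 25–100 mg QD for 14 days (18 days at top dose), or 500 mg QW ×3. Trough taken pre-dose at end of interval (24 h QD, 168 h QW). Plasma followed to 360 h; LLOQ 10 ng/mL. Non-compartmental PK; accumulation ratios Day 14, 15 or 18 vs Day 1; geometric means with CVb.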

C=C(C)[C@@H]1CC[C@]2(NCCN3CCS(=O)(=O)CC3)CC[C@]3(C)[C@H](CC[C@@H]4[C@@]5(C)CC=C(C6=CC[C@@](COc7ncccc7C#N)(C(=O)O)CC6)C(C)(C)[C@@H]5CC[C@]43C)[C@@H]12 [GSK'937]
t max, h median (range) (Single ascending dose; SAD 800 mg): 18.08 (12.1–24.1) h | time up to which concentrations were quantifiable (Single ascending dose; after the 10-mg dose): up to 96 h | time up to which concentrations were quantifiable (Single ascending dose; after the 30-mg dose, 5 of 6 participants): ≤ 264 h | time up to which concentrations were quantifiable (Single ascending dose; all other doses except 1 individual in the 80-mg cohort): ≤ 360 h | AUC(0-t) (Single ascending dose; human, plasma, oral, 10 mg): 2490 ng·h/mL | Cmax (Single ascending dose; human, plasma, oral, 10 mg): 39.2 ng/mL | Tmax (Single ascending dose; human, plasma, oral, 10 mg, t max, h median (range), SAD 10 mg): 6.98 h | Cmax (Single ascending dose; human, plasma, oral, 30 mg): 127 ng/mL | half-life (Single ascending dose; human, plasma, oral, 30 mg, t 1/2 GM (%CVb), SAD 30 mg): 3.16 days | Tmax (Single ascending dose; human, plasma, oral, 30 mg, t max, h median (range), SAD 30 mg): 8 h | Cmax (Single ascending dose; human, plasma, oral, 80 mg): 310 ng/mL | half-life (Single ascending dose; human, plasma, oral, 80 mg, t 1/2 GM (%CVb), SAD 80 mg): 3.3 days | Tmax (Single ascending dose; human, plasma, oral, 80 mg, t max, h median (range), SAD 80 mg): 7.98 h | Cmax (Single ascending dose; human, plasma, oral, 160 mg): 529 ng/mL | half-life (Single ascending dose; human, plasma, oral, 160 mg, t 1/2 GM (%CVb), SAD 160 mg): 3.83 days | Tmax (Single ascending dose; human, plasma, oral, 160 mg, t max, h median (range), SAD 160 mg): 7.95 h | Cmax (Single ascending dose; human, plasma, oral, 320 mg): 1010 ng/mL | half-life (Single ascending dose; human, plasma, oral, 320 mg, t 1/2 GM (%CVb), SAD 320 mg): 4.03 days | Tmax (Single ascending dose; human, plasma, oral, 320 mg, t max, h median (range), SAD 320 mg): 6.99 h | Cmax (Single ascending dose; human, plasma, oral, 640 mg): 1460 ng/mL | half-life (Single ascending dose; human, plasma, oral, 640 mg, t 1/2 GM (%CVb), SAD 640 mg): 3.44 days | Tmax (Single ascending dose; human, plasma, oral, 640 mg, t max, h median (range), SAD 640 mg): 7 h | Cmax (Single ascending dose; human, plasma, oral, 800 mg): 2860 ng/mL | half-life (Single ascending dose; human, plasma, oral, 800 mg, t 1/2 GM (%CVb), SAD 800 mg): 2.81 days | Tmax (Single ascending dose; human, plasma, oral, 800 mg, t max, h median (range), SAD 800 mg): 18 h | Tmax (Single ascending dose; human, plasma, oral, Median t max, all single doses except the 800-mg dose): 7 to 8 h | half-life (Single ascending dose; human, plasma, oral, t 1/2, range across doses, part 1 single doses): 2.79 to 4.04 days | half-life (Single ascending dose; human, plasma, oral, terminal phase half-life, all doses following single and repeat dosing): ~3 days | Accumulation ratio of C trough GM (%CVb) (Multiple ascending dose; 25 mg QD, Day 14/Day 1): 6.58 (31.4) | Accumulation ratio of C trough GM (%CVb) (Multiple ascending dose; 50 mg QD, Day 14/Day 1): 5.25 (35.7) | Accumulation ratio of C trough GM (%CVb) (Multiple ascending dose; 100 mg QD, Day 18/Day 1): 9.39 (72.5) | accumulation in exposure following repeat dosing (Multiple ascending dose; 500 mg QW (weekly)): ~ 1.7 fold | Accumulation ratio of AUC0-t GM (%CVb) (Multiple ascending dose; 500 mg QW, Day 15/Day 1): 1.76 (27.0) | Accumulation ratio of C max GM (%CVb) (Multiple ascending dose; 500 mg QW, Day 15/Day 1): 1.68 (26.9) | Accumulation ratio of C trough GM (%CVb) (Multiple ascending dose; 500 mg QW, Day 15/Day 1): 1.82 (33.8) | time after final dose at which still detectable (Multiple ascending dose; all part 2 participants): 360 h | half-life (Multiple ascending dose): 3.01 to 3.58 days | AUC(0-t) (Multiple ascending dose; 25 mg): 1890 ng·h/mL | half-life (Multiple ascending dose; 25 mg): 3.58 days | Cmax (Multiple ascending dose; 25 mg, 25 mg QD, Day 1): 132 ng/mL | Cmax (Multiple ascending dose; 25 mg, 25 mg QD, Day 14): 766 ng/mL | concentration at 24 h (Multiple ascending dose; 25 mg, 25 mg QD, Day 1, 24 h): 89.3 ng/mL | concentration at 24 h (Multiple ascending dose; 25 mg, 25 mg QD, Day 14, 24 h): 588 ng/mL | Tmax (Multiple ascending dose; 25 mg, 25 mg QD, Day 1): 9 h | Tmax (Multiple ascending dose; 25 mg, 25 mg QD, Day 14): 6.95 h | AUC(0-t) (Multiple ascending dose; 50 mg): 3560 ng·h/mL | half-life (Multiple ascending dose; 50 mg): 3.01 days | Cmax (Multiple ascending dose; 50 mg, 50 mg QD, Day 1): 232 ng/mL | Cmax (Multiple ascending dose; 50 mg, 50 mg QD, Day 14): 1150 ng/mL | concentration at 24 h (Multiple ascending dose; 50 mg, 50 mg QD, Day 1, 24 h): 189 ng/mL | concentration at 24 h (Multiple ascending dose; 50 mg, 50 mg QD, Day 14, 24 h): 990 ng/mL | Tmax (Multiple ascending dose; 50 mg, 50 mg QD, Day 1): 8 h | Tmax (Multiple ascending dose; 50 mg, 50 mg QD, Day 14): 7.03 h | AUC(0-t) (Multiple ascending dose; 100 mg): 5890 ng·h/mL | half-life (Multiple ascending dose; 100 mg): 3.27 days | Cmax (Multiple ascending dose; 100 mg, 100 mg QD, Day 1): 375 ng/mL | Cmax (Multiple ascending dose; 100 mg, 100 mg QD, Day 14): 2680 ng/mL | Cmax (Multiple ascending dose; 100 mg, 100 mg QD, Day 18): 2750 ng/mL | concentration at 24 h (Multiple ascending dose; 100 mg, 100 mg QD, Day 1, 24 h): 272 ng/mL | concentration at 24 h (Multiple ascending dose; 100 mg, 100 mg QD, Day 14, 24 h): 2420 ng/mL | concentration at 24 h (Multiple ascending dose; 100 mg, 100 mg QD, Day 18, 24 h): 2460 ng/mL | Tmax (Multiple ascending dose; 100 mg, 100 mg QD, Day 1): 9 h | Tmax (Multiple ascending dose; 100 mg, 100 mg QD, Day 14): 7.49 h | Tmax (Multiple ascending dose; 100 mg, 100 mg QD, Day 18): 9.01 h | half-life (Multiple ascending dose; 500 mg): 3.1 days
